ChEMBL document CHEMBL2169767 (J Med Chem, 2012)
Where a SMILES comes first, the peptide text is derived from it. [ ]: non-standard residue; d: D form. d1Nal = N[C@H](Cc1cccc2ccccc12)C(=O)O; Phg = N[C@H](C(=O)O)c1ccccc1

Tests used:
Rattus norvegicus [1] = assay: Toxicity in rat assessed as decrease in water consumption at 1 nmol, icv measured over 120 mins; format: organism-based; settings: in vivo, icv_or_intrathecal, 2 h
Rattus norvegicus [2] = assay: Toxicity in rat assessed as decrease in activity at 1 nmol, icv measured over 120 mins; format: organism-based; settings: in vivo, icv_or_intrathecal, 2 h
[3] = target: T1, Growth hormone secretagogue receptor type 1 (Homo sapiens, UniProt Q92847); assay: Ratio of EC50 of ghrelin to EC50 of compound at human ghrelin receptor expressed in COS 7 cells using [2-3H]myo-inositol by inositol triphosphate turnover assay; format: functional, cell-based
[4] = target: T1, Growth hormone secretagogue receptor type 1; assay: Activation of human ghrelin receptor expressed in COS 7 cells using [2-3H]myo-inositol by inositol triphosphate turnover assay; format: functional, cell-based
Procedure, shortened: (§1)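 Stimulated with seven to nine peptide concentrations, stopped by aspirating medium. Lysate supernatant purified on anion-exchange resin. Emax = difference between constitutive activity and activity at maximal peptide effect; EC50 = half-maximal concentration.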

[5] = target: T1, Growth hormone secretagogue receptor type 1; assay: Displacement of [125I]-His-ghrelin from human ghrelin receptor expressed in COS7 cells incubated for 75 mins by scintillation counting based assay; format: cell-based, COS-7
[6] = target: T1, Growth hormone secretagogue receptor type 1; assay: Agonist activity at human ghrelin receptor expressed in COS 7 cells using [2-3H]myo-inositol by inositol triphosphate turnover assay relative to untreated control; format: functional, cell-based; procedure, shortened: as §1
[7] = target: Growth hormone secretagogue receptor type 1 (Homo sapiens, UniProt Q92847, S123A); assay: Agonist activity at FLAG-tagged human ghrelin receptor Ser123:Ala mutant expressed in COS 7 cells using [2-3H]myo-inositol by inositol triphosphate turnover assay; format: functional, cell-based
Procedure, shortened: (§2)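 COS7 cells transiently or stably (hygromycin B 0.4 mg/mL) transfected with receptor; transient cells exposed 14 h to receptor DNA with metafectene. Day after transfection/seeding, labelled with [2-3H]myo-inositol (2 μCi/mL), then stimulated with seven to nine peptide concentrations; stopped by aspirating medium, lysate supernatant purified on anion-exchange resin. EC50 = half-maximal effect; Emax = difference between constitutive activity and maximal-effect activity.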

[8] = target: Growth hormone secretagogue receptor type 1 (Homo sapiens, UniProt Q92847, F119S); assay: Agonist activity at FLAG-tagged human ghrelin receptor Phe119:Ser mutant expressed in COS 7 cells using [2-3H]myo-inositol by inositol triphosphate turnover assay; format: functional, cell-based
[9] = target: T1, Growth hormone secretagogue receptor type 1; assay: Agonist activity at FLAG-tagged human ghrelin receptor expressed in COS 7 cells using [2-3H]myo-inositol by inositol triphosphate turnover assay; format: functional, cell-based; procedure, shortened: as §2

T1 sequence (Q92847 whole entry): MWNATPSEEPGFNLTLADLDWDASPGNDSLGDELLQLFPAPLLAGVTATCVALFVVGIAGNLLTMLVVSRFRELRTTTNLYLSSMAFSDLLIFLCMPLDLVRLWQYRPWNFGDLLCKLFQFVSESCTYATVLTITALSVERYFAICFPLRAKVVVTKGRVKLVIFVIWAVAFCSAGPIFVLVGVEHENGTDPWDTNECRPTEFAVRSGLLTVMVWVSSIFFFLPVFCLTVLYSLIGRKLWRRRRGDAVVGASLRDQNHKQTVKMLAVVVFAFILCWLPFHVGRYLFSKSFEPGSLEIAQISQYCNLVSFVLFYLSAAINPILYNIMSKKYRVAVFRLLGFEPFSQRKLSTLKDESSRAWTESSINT
Chain of Growth hormone secretagogue receptor type 1 (Homo sapiens, UniProt Q92847, F119S) (Q92847 whole entry F119S): as the sequence (Q92847 whole entry) above, with F119S counted along it
Chain of Growth hormone secretagogue receptor type 1 (Homo sapiens, UniProt Q92847, S123A) (Q92847 whole entry S123A): as the sequence (Q92847 whole entry) above, with S123A counted along it

Row | SMILES | Ratio EC50 [3] | EC50 [4] | IC50 [5] | also measured
1 | CC(C)C[C@H](NC(=O)[C@H](CC(C)C)NC(=O)[C@@H](Cc1c[nH]c2ccccc12)NC(=O)[C@H](Cc1ccccc1)NC(=O)[C@@H](Cc1cccc2ccccc12)NC(=O)[C@@H](N)CCCCN)C(N)=O | – | – | – | Activity (Rattus norvegicus [1]): Toxic; Activity (Rattus norvegicus [2]): Toxic
2 | CC(C)C[C@H](NC(=O)[C@H](CC(C)C)NC(=O)[C@@H](Cc1ccc(C(=O)c2ccccc2)cc1)NC(=O)[C@H](Cc1ccccc1)NC(=O)[C@@H](Cc1c[nH]c2ccccc12)NC(=O)[C@@H](N)CCCCN)C(N)=O | > 700 | > 1000 nM | ≥ 1000 nM | –
3 | CC(C)C[C@H](NC(=O)[C@H](CC(C)C)NC(=O)[C@@H](Cc1ccc(-c2ccccc2)cc1)NC(=O)[C@H](Cc1ccccc1)NC(=O)[C@@H](Cc1c[nH]c2ccccc12)NC(=O)[C@@H](N)CCCCN)C(N)=O | > 700 | > 1000 nM | ≥ 1000 nM | –
4 | CC(C)C[C@H](NC(=O)[C@H](CC(C)C)NC(=O)[C@H](NC(=O)[C@H](Cc1ccccc1)NC(=O)[C@@H](Cc1c[nH]c2ccccc12)NC(=O)[C@@H](N)CCCCN)C(c1ccccc1)c1ccccc1)C(N)=O | > 700 | > 1000 nM | ≥ 1000 nM | –
5 | CC(C)C[C@H](NC(=O)[C@H](CC(C)C)NC(=O)[C@@H](Cc1cccc2ccccc12)NC(=O)[C@H](Cc1ccccc1)NC(=O)[C@@H](Cc1c[nH]c2ccccc12)NC(=O)[C@@H](N)CCCCN)C(N)=O | 12.8 | – | – | Emax [6]: 54%; Ki [5]: 247 nM
6 | CC(C)C[C@H](NC(=O)[C@H](CC(C)C)NC(=O)[C@@H](Cc1c[nH]c2ccccc12)NC(=O)[C@@H](NC(=O)[C@@H](Cc1cccc2ccccc12)NC(=O)[C@@H](N)CCCCN)c1ccccc1)C(N)=O (H-K[d1Nal][Phg][dW]LL-NH2) | – | > 1000 nM | – | –
7 | CC(C)C[C@H](NC(=O)[C@H](CC(C)C)NC(=O)[C@@H](Cc1cccc2ccccc12)NC(=O)[C@H](Cc1ccccc1)NC(=O)[C@@H](Cc1cccc2ccccc12)NC(=O)[C@@H](N)CCCCN)C(N)=O | – | > 1000 nM | – | –
8 | CC(C)C[C@H](NC(=O)[C@H](CC(C)C)NC(=O)[C@@H](Cc1ccc2ccccc2c1)NC(=O)[C@H](Cc1ccccc1)NC(=O)[C@@H](Cc1c[nH]c2ccccc12)NC(=O)[C@@H](N)CCCCN)C(N)=O | 9 | – | – | Emax [6]: 156%; EC50 [7]: 6.7 nM; EC50 [8]: 13.4 nM; Ki [5]: 234 nM; EC50 [9]: 7.2 nM
